# Test results published in PubChem BioAssay AID871 (The Scripps Research Institute Molecular Screening Center, 2007).
# The campaign covered roughly 190,000 compounds. About 1,800 (0.95%) were called active.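 The calls were made as follows: active = activation above the screen-wide mean of compound activation plus 3 SD (cut at about 130% in these data); inactive = the rest.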 For the sample, actives were picked, then their nearest neighbours and some compounds at random.
# Experiment: IL-6 driven STAT3 reporter potentiators, primary screen, U3A cells, luciferase, luminescence, MLSCN library (AID 871);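 also: 0% = background luminescence of wells with medium and substrate only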
# Conditions: IL-6 STAT3-luciferase reporter, at 5.6 µM, stronger effect = higher value, 100% = signal with IL-6 EC80 alone
# Method in brief: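 System – human U3A cells carrying STAT3-luciferase construct · Probe or stimulus – Interleukin-6, 33 ng/mL · Schedule – compound 1 h, then IL-6 6 h at 37 °C · Signal – luminescence from STAT3-driven luciferase reporter · Evaluation – percent of IL-6-only median luminescence · Benchmarks – IL-6-only high control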
row,SMILES,activation (% of control)
1,Cn1nc(-c2ccc(Cl)cc2)c2cc(C(=O)NCc3ccco3)sc21,158% (active)
2,COc1cc(NC(=S)NCc2ccco2)c(OC)cc1Cl,95.6% (inactive)
3,CC(=O)Nc1ccc(NC(=O)COc2ncnc3ccccc23)cc1,95.9% (inactive)
4,C=C(C)Cn1c(SCC(=O)NCc2ccco2)nc2sc3c(c2c1=O)CCC3,104% (inactive)
5,O=C(Nc1ccncc1)c1cc(-c2ccccn2)nc2ccc(Br)cc12,111% (inactive)
6,C=CCn1c(-c2sc(-c3ccccc3)nc2C)n[nH]c1=S,94.6% (inactive)
7,CCCCCCC(=O)Nc1nc(C)c(-c2csc(Nc3cc(Cl)ccc3OC)n2)s1,105% (inactive)
8,Clc1ccc(-c2nc3ccccn3c2CN2CCSCC2)cc1,99.3% (inactive)
9,O=C(C1CCN(C2CCN(Cc3cccc4c3OCO4)CC2)CC1)N1CCOCC1,108% (inactive)
10,Cn1c(-c2ccc(F)cc2)cnc1SCC(=O)NCc1ccco1,101% (inactive)
11,Cc1ccc(-n2c(SCC(=O)Nc3ncc(Cl)cc3Cl)nc3ccccc32)cc1,98% (inactive)
12,COc1cc(/C=C/C(=O)OCC(=O)NC(=O)NCc2ccccc2)ccc1OCC#N,95.5% (inactive)
13,Cc1ccc(-c2cc(C(=O)Nc3nn[nH]n3)c3ccccc3n2)c(C)c1,140% (active)
14,COc1ccc(NS(=O)(=O)c2ccc(O)c(C(=O)OCC(=O)NC3CCCCC3)c2)cc1,102% (inactive)
15,CC(=O)Nc1cccc(NC(=O)c2c(-c3ccccc3)noc2C)c1,88.8% (inactive)
16,O=C(NCCCO)/C(=C\C=C\c1ccccc1)NC(=O)c1ccccc1Cl,101% (inactive)
17,O=C(COC(=O)c1ccncc1)c1ccccc1,97.1% (inactive)
18,Cc1ccc(C(=O)N/C(=C\c2ccco2)C(=O)N2CCSCC2)cc1C,109% (inactive)
19,O=C(CC1SCCNC1=O)Nc1ccc(Cl)cc1 (configuration not stated),105% (inactive)
20,O=C(c1ccccc1)N1CCN(c2ccc([N+](=O)[O-])c(NCc3ccco3)c2)CC1,107% (inactive)
21,CCOP(=O)(OCC)C(Nc1cccc(C)c1)c1ccc(F)cc1 (configuration not stated),95.7% (inactive)
22,CN(C)C(=O)c1ccc2c(c1)C1C3CCC(C3)C1C(c1ccccc1)N2 (configuration not stated),91.5% (inactive)
23,Cc1cccc(N2CCN(c3ccc(NC(=O)/C=C\C(=O)O)cc3)CC2)c1,100% (inactive)
24,CSc1nc(O)c(Cc2ccccc2)c(=O)[nH]1,95.3% (inactive)
25,Oc1ccc(Br)cc1C=Nc1ccc2[nH]ncc2c1,102% (inactive)

row,SMILES,activation (% of control)
1,Cc1c(C(=O)Nc2cccc(Cl)c2)cn2c(nc3ccccc32)c1C#N,94.7% (inactive)
2,CC(=O)OCc1cc2cc(C)ccc2[nH]c1=O,103% (inactive)
3,CCOC(=O)c1c(-c2cccc(C)c2)csc1NC(=O)c1c(-c2ccccc2)noc1C,137% (active)
4,C/C(=N\NC(=O)CNc1cccc2ccccc12)c1ccc(Br)s1,137% (active)
5,CCCCCCCC1(C)NC(=O)N(CC(=O)Nc2cc(C)on2)C1=O (configuration not stated),93.7% (inactive)
6,CCN(CC)CCN(C(=O)c1ccc(N2C(=O)CCC2=O)cc1)c1nc2cc3c(cc2s1)OCO3,107% (inactive)
7,COC(=O)c1ccc(CSc2nc3ccccc3c(=O)n2-c2cccc(OC)c2)o1,101% (inactive)
8,CC(C)(C)C(=O)N(Cc1ccccc1)c1ccccn1,106% (inactive)
9,NC(=O)CSc1c[nH]c2ccccc12,143% (active)
10,O=C(C1=C(O)C(=O)N(Cc2ccccc2)C1c1ccco1)c1ccco1 (configuration not stated),101% (inactive)
11,O=C(Nc1nnc(SCc2ccccc2Cl)s1)c1cccc([N+](=O)[O-])c1,109% (inactive)
12,COc1cc(-c2nnn(CC(=O)NCc3ccccc3)n2)cc(OC)c1OC,99.5% (inactive)
13,CCOC(=O)C1CCN(c2ncnc3c2c(-c2ccccc2)cn3-c2ccc(C)cc2)CC1,102% (inactive)
14,O=C(Nc1ccccc1)Nc1nc2ccccc2s1,100% (inactive)
15,COc1ccc(NC(=O)CC2C(=O)OCC3CCCCN32)cc1Cl (configuration not stated),102% (inactive)
16,Cn1c(=NC(=O)C2CC2)sc2cc(F)cc(F)c21,135% (active)
17,O=C(/C(=C/c1cccc(Cl)c1)c1nc2ccccc2[nH]1)c1ccccc1,98.5% (inactive)
18,CCS(=O)(=O)N1CCC(C(=O)N2CCN(c3ccccc3)CC2)CC1,103% (inactive)
19,O=C(NCC1CCCO1)/C(=C/c1ccc(Cl)cc1)NC(=O)c1ccccc1 (configuration not stated),88.2% (inactive)
20,CSCCC(NC(=O)c1ccco1)C(=O)OCC(=O)Nc1ncc(Cl)c(C)c1Cl (configuration not stated),145% (active)
21,O=C(CC1NCCc2ccccc21)Nc1cccc(Cl)c1 (configuration not stated),100% (inactive)
22,COc1cccc(-n2cc(C(=O)O)c3ccccc3c2=O)c1,98.5% (inactive)
23,O=C(CNCc1ccco1)Nc1cc(S(=O)(=O)N2CCOCC2)ccc1N1CCCC1,114% (inactive)
24,COc1ccc(CCn2c(=N)c(C(=O)NCc3ccco3)cc3c(=O)n4cccc(C)c4nc32)cc1,94.5% (inactive)
25,Cc1csc2ncc(C(=O)N(Cc3ccccc3)c3ccccn3)c(=O)n12,144% (active)

row,SMILES,activation (% of control)
1,CSc1ccccc1NC(=O)c1cc(C2CC2)on1,122% (inactive)
2,COc1ccccc1-c1nnc(NC(=O)c2ccc3ncsc3c2)o1,146% (active)
3,CSc1ccc(CN(C)CC(=O)NCc2ccc(F)cc2)cc1,106% (inactive)
4,Cc1c(C(=O)CN2CCOCC2)[nH]c2ccccc12,121% (inactive)
5,CCOC(=O)CNC(=O)/C=C/c1c(Cl)cccc1Cl,86.6% (inactive)
6,CC(=O)c1c(C)[nH]c(C(=O)Nc2cc(S(=O)(=O)N(C)C)ccc2C)c1C,90.9% (inactive)
7,Cc1ccc(OCc2nnc(SC3CCc4ccccc4C3=O)n2C)cc1 (configuration not stated),144% (active)
8,N#Cc1ncc(C(F)(F)F)cc1Oc1cccnc1,107% (inactive)
9,CCOC(=O)c1[nH]c2ccc(OC)cc2c1NC(=O)CCN1CCN(Cc2ccccc2)CC1,104% (inactive)
10,C#CCCCc1nc2ccccc2c(=O)n1N,96.4% (inactive)
11,Oc1cccc2ccc(/C=C/c3ccc(Br)s3)nc12,146% (active)
12,Cc1ccnc(NC(=O)Cn2ccc([N+](=O)[O-])n2)c1,96.1% (inactive)
13,COc1ccc(/C=C(\NC(=O)c2ccc(OC)c(OC)c2)C(=O)NCCc2c[nH]c3ccccc23)cc1,112% (inactive)
14,Cc1ccc(OCC(=O)N/N=C\c2ccco2)c(C)c1,92.2% (inactive)
15,CCn1c(Cc2ccccc2)nnc1SCc1nc2ccccc2c(=O)[nH]1,107% (inactive)
16,COc1ccccc1N1CCN(C(=O)c2ccc(Cl)c(S(=O)(=O)N3CCCC3)c2)CC1,97% (inactive)
17,C/C(=C\c1ccco1)CN1CCC(N2CCC(C(=O)N3CCOCC3)CC2)CC1,110% (inactive)
18,Cc1cccnc1NC(=O)CSc1nnc(COc2ccc(C(C)C)cc2)n1C,98.9% (inactive)
19,Cc1ccc(C(C)(C)C)c(OCCCCN2CCCC2)c1,95.5% (inactive)
20,COc1ccccc1-c1nnc(SCC(=O)N2CC(C)CC(C)C2)o1 (configuration not stated),138% (active)
21,COc1cc2c(cc1/C=C1/NC(=O)N(c3ccccc3)C1=O)OCO2,88.5% (inactive)
22,COc1ccccc1-c1nnc(NC(=O)c2cccc(N3C(=O)CCC3=O)c2)o1,116% (inactive)
23,CCCN(CCC)c1c([N+](=O)[O-])c(=O)oc2ccccc12,96.6% (inactive)
24,Cc1ccc(NC(=O)CN2CCc3ccccc3C2)cc1,99.5% (inactive)
25,O=C(CN1CCN(c2ccc(Cl)cc2)CC1)NCc1cccs1,99% (inactive)

row,SMILES,activation (% of control)
1,CCOC(=O)N1CCN(CCC(=O)Nc2cc(OC)ccc2OC)CC1,111% (inactive)
2,COc1ccc(C)cc1NC(=O)c1[nH]c(C)c(C(C)=O)c1C,147% (active)
3,CCOC(=O)C1CCN(c2ncnc3c2oc2ccc(Br)cc23)CC1,141% (active)
4,COc1ccc(C(=O)ON=C2c3ccccc3-c3ccccc32)cc1OC,107% (inactive)
5,COc1ccc(-c2c3c(=O)n(C)c(=O)n(C)c3cn2-c2cccc(OC)c2)cc1,154% (active)
6,COCCCNc1nc2c(-c3cccc(C(F)(F)F)c3)nnn2c2ccccc12,147% (active)
7,CC(=O)N1N=C(c2ccccc2)OC1c1cccnc1 (configuration not stated),103% (inactive)
8,Cc1ccc(C(=O)Nc2cccc3ncccc23)cc1[N+](=O)[O-],94.5% (inactive)
9,O=C(NCC1CCN(Cc2ccccc2Cl)CC1)Nc1cccc(Cl)c1,102% (inactive)
10,C=CCn1c(-c2ccc3[nH]c(C)c(C)c3c2)n[nH]c1=S,80.2% (inactive)
11,O=C(Nc1cc(C(F)(F)F)ccc1Cl)c1cc(C2CC2)on1,150% (active)
12,CC(C)NC(=O)C(=O)NCCCOC(C)C,101% (inactive)
13,COc1cccc(-c2nn(C)c3sc(C(=O)N4CCN(c5ccccc5)CC4)cc23)c1,103% (inactive)
14,CCC(C(=O)Nc1ccc2c(c1)OCCO2)c1ccccc1 (configuration not stated),93.2% (inactive)
15,COc1ccc(Cl)cc1NC(=O)c1oc(C)nc1C,162% (active)
16,COC(=O)c1ccc(NC(=S)NN2CCOCC2)cc1,109% (inactive)
17,COc1ccc(-c2csc(NC(=O)COC(=O)Cc3ccc(Cl)cc3Cl)n2)cc1,100% (inactive)
18,CCc1ccccc1NC(=O)CN(C)C(=O)COc1ccc(C)nc1[N+](=O)[O-],104% (inactive)
19,CCCC1OC23CCCCC2C(C#N)(C#N)C1(C#N)C(=N)O3 (configuration not stated),104% (inactive)
20,COC(=O)CC(=O)N1CCN(c2ccc(Cl)c(Cl)c2)CC1,87.7% (inactive)
21,COc1ccccc1NC(=O)CCCc1c[nH]c2ccccc12,88.8% (inactive)
22,Cc1ccc2c(c1)c1ncn(CCC3=CCCCC3)c(=O)c1n2C,104% (inactive)
